The inhibition is how much of the control response was suppressed. By Ki is commonly meant a measure of affinity in units of concentration, obtained from inhibition or displacement.

Series [1] has as its target T1, D2 dopamine receptor (Homo sapiens, UniProt P14416). Description: Displacement of [3H]N-methylspiperone from recombinant human D2 receptor stably expressed in fibroblast at 10 uM measured after 90 mins by microbeta scintillation counting method relative to control. To be noted: fibroblasts stably expressing recombinant human D2 receptor, probe [3H]N-methylspiperone.

In series [2] the target is D(4) dopamine receptor (Homo sapiens) (UniProt P21917). Description: Displacement of [3H]N-methylspiperone from recombinant human D4 receptor stably expressed in HEK cell membranes at 10 uM measured after 90 mins by microbeta scintillation counting method relative to control.
Sequence of D(4) dopamine receptor (Homo sapiens) (P21917 whole entry): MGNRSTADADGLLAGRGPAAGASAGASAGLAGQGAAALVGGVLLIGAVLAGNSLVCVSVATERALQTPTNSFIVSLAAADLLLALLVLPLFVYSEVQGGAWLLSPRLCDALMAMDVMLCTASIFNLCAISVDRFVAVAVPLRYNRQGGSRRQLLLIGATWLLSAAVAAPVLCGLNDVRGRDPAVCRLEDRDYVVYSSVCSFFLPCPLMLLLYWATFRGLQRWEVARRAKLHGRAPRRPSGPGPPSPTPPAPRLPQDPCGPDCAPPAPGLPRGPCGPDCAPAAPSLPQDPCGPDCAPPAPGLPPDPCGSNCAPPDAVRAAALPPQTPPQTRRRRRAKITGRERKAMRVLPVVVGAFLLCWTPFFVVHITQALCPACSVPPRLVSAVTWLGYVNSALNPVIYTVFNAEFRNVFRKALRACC
Series [3] deals with 5-hydroxytryptamine receptor 2A (Homo sapiens, UniProt P28223). In words: Displacement of [3H]-ketanserin from 5HT2A receptor (unknown origin) at 10 uM measured after 90 mins by microbeta scintillation counting method relative to control. Summed up: (§1)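 Primary screen at 10 μM compound, expressed as % receptor inhibition, from at least three experiments.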
Sequence of 5-hydroxytryptamine receptor 2A (P28223 whole entry): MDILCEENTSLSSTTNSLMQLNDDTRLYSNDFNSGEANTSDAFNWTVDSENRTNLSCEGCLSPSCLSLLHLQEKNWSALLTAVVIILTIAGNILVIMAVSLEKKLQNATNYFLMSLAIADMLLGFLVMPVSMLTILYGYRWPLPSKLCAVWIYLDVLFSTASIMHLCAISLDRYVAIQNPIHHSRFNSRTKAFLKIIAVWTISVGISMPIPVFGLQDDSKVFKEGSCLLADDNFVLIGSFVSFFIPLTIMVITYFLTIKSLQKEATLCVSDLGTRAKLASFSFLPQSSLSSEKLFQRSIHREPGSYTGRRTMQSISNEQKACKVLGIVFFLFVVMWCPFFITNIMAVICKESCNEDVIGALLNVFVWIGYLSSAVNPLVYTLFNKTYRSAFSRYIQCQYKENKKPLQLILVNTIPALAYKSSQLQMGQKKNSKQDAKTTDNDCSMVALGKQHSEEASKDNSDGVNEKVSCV
(In general: Displacement assays read how much labelled ligand stays bound in the presence of the test substance.)

In series [4] the target is T2, Alpha-2B adrenergic receptor (Homo sapiens, UniProt P18089). In words: Displacement of [3H]-rauwolscine from recombinant human alpha2B adrenergic receptor transiently expressed in HEKT cells at 10 uM measured after 90 mins by microbeta scintillation counting method relative to control. The following applies: probe [3H]-rauwolscine. It counts as cell-based.
T2 sequence (P18089 whole entry): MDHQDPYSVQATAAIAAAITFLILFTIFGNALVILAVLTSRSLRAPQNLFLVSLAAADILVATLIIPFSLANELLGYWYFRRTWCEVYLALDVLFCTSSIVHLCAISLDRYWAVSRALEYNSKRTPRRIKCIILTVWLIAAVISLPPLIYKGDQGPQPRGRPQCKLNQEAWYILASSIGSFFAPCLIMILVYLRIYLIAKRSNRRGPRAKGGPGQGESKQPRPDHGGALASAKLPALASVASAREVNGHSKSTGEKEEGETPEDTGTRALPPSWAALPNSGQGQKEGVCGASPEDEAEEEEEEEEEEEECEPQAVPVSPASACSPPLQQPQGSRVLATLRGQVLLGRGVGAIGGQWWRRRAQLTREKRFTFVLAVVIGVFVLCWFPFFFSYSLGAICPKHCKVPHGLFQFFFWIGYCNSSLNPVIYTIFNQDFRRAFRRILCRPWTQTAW
Series [5] deals with Sodium-dependent serotonin transporter (Homo sapiens, UniProt P31645). Description: Displacement of [3H]-citalopram from recombinant human SERT stably expressed in HEK cells measured after 90 mins by microbeta scintillation counting method. The series is classed as cell-based.
Sequence of Sodium-dependent serotonin transporter (P31645 whole entry): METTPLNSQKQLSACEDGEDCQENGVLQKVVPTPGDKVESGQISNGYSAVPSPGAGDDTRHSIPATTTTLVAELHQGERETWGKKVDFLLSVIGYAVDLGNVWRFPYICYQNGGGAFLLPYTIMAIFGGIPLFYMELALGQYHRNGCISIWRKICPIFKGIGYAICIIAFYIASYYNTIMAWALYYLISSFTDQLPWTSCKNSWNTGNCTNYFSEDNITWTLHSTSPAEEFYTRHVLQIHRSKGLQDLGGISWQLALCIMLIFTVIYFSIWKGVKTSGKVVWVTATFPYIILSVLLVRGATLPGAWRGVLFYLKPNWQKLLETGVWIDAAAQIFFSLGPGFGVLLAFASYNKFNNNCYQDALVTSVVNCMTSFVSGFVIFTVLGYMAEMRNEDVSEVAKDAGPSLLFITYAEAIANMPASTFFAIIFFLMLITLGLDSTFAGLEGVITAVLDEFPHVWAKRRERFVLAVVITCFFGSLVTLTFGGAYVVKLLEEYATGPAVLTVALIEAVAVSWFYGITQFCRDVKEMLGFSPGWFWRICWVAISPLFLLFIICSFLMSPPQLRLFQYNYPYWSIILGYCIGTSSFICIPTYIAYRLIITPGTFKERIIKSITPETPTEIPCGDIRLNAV
In series [6] the target is 5-hydroxytryptamine receptor 2C (Homo sapiens, UniProt P28335). In words: Displacement of [3H]-mesulergine from recombinant human 5HT2C receptor transiently expressed in HEKT cell membranes measured after 90 mins by microbeta scintillation counting method.
Sequence of 5-hydroxytryptamine receptor 2C (P28335 whole entry): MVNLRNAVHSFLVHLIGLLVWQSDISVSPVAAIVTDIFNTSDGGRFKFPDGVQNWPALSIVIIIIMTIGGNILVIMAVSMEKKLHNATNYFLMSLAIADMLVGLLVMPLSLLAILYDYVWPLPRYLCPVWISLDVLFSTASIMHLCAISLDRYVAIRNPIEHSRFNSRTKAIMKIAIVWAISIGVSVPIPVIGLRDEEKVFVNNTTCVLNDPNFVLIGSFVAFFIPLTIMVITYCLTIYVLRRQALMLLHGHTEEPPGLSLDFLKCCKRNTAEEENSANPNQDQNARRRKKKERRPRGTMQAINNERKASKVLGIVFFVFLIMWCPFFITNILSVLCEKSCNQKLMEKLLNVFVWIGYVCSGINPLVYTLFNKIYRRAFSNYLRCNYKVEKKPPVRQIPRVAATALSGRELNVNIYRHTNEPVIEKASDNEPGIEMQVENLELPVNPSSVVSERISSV
Series [7] deals with 5-hydroxytryptamine receptor 7 (Homo sapiens, UniProt P34969). Description: Displacement of [3H]-LSD from recombinant human 5HT7A receptor stably expressed in HEK cell membranes measured after 90 mins by microbeta scintillation counting method.
Sequence of 5-hydroxytryptamine receptor 7 (P34969 whole entry): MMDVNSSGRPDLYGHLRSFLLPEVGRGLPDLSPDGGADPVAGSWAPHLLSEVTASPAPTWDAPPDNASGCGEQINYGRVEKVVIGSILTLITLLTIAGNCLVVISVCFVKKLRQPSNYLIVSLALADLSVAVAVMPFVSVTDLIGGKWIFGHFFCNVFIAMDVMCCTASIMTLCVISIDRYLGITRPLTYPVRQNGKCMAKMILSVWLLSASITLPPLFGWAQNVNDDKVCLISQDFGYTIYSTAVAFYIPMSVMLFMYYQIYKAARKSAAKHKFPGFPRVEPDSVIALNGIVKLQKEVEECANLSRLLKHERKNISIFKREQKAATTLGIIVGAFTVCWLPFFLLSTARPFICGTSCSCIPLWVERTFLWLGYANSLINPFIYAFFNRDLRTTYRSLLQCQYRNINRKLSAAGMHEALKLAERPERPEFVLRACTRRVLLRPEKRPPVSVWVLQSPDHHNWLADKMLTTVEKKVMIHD
The target in series [8] is Muscarinic acetylcholine receptor M2 (Homo sapiens) (UniProt P08172). In words: Displacement of [3H]-QNB/[3H]-NMS from human muscarinic M2 receptor expressed in stable CHO cells at 10 uM after 90 mins by microbeta scintillation counting method relative to control. It counts as cell-based. The essentials: as §1
Sequence of Muscarinic acetylcholine receptor M2 (Homo sapiens) (P08172 whole entry): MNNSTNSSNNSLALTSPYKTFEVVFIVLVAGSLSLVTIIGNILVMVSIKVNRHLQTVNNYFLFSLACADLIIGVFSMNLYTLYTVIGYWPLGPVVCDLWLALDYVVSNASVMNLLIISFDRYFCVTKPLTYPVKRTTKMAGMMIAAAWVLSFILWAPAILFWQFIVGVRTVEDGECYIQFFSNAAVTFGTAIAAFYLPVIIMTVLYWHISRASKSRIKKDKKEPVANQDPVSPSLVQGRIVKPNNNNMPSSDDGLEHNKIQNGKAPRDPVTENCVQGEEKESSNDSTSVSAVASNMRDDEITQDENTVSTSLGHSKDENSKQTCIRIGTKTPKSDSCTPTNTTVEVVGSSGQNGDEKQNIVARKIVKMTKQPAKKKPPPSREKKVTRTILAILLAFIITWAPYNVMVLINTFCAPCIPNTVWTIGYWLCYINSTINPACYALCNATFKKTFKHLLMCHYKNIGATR
Series [9] has as its target Muscarinic acetylcholine receptor M3 (Homo sapiens, UniProt P20309). In words: Displacement of [3H]-QNB/[3H]-NMS from human muscarinic M3 receptor expressed in stable CHO cells at 10 uM after 90 mins by microbeta scintillation counting method relative to control. The series is classed as cell-based. The essentials:
as §1

Series [10] deals with Alpha-2A adrenergic receptor (Homo sapiens, UniProt P08913). In words: Displacement of [3H]-rauwolscine from recombinant human alpha2A adrenergic receptor stably expressed in MDCK cells measured after 90 mins by microbeta scintillation counting method. It counts as cell-based.
Sequence of Alpha-2A adrenergic receptor (P08913 whole entry): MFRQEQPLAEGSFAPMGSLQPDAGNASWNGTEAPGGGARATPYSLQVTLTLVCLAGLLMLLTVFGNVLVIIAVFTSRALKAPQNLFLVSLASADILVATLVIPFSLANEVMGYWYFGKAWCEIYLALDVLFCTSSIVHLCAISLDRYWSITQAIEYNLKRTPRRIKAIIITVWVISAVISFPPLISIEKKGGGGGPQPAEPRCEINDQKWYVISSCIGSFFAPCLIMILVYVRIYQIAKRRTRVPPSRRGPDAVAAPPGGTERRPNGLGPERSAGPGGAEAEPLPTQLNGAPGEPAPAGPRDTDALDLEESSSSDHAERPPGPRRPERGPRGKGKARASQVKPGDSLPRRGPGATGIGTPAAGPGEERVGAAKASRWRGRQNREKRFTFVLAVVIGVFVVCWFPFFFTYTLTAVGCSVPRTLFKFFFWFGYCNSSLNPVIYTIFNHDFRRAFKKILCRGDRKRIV
The target in series [11] is T2, Alpha-2B adrenergic receptor. In words: Displacement of [3H]-rauwolscine from recombinant human alpha2B adrenergic receptor transiently expressed in HEKT cells measured after 90 mins by microbeta scintillation counting method. The series is classed as cell-based.
Series [12] deals with T1, D2 dopamine receptor. Description: Displacement of [3H]N-methylspiperone from recombinant human D2 receptor stably expressed in fibroblast measured after 90 mins by microbeta scintillation counting method.

SMILES strings stand for the structures.

T1 sequence (P14416 whole entry): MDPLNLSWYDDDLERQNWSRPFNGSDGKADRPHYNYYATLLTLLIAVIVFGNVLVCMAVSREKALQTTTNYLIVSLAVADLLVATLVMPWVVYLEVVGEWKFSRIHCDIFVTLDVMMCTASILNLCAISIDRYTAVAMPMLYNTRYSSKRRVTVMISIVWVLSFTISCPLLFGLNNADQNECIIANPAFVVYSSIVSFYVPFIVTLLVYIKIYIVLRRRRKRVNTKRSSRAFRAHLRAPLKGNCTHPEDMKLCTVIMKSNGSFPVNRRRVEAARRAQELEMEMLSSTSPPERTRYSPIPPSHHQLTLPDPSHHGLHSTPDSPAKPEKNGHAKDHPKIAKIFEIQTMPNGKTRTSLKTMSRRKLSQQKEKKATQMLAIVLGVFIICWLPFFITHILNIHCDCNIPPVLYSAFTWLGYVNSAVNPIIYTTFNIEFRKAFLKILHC
Sequence of Muscarinic acetylcholine receptor M3 (P20309 whole entry, looked up): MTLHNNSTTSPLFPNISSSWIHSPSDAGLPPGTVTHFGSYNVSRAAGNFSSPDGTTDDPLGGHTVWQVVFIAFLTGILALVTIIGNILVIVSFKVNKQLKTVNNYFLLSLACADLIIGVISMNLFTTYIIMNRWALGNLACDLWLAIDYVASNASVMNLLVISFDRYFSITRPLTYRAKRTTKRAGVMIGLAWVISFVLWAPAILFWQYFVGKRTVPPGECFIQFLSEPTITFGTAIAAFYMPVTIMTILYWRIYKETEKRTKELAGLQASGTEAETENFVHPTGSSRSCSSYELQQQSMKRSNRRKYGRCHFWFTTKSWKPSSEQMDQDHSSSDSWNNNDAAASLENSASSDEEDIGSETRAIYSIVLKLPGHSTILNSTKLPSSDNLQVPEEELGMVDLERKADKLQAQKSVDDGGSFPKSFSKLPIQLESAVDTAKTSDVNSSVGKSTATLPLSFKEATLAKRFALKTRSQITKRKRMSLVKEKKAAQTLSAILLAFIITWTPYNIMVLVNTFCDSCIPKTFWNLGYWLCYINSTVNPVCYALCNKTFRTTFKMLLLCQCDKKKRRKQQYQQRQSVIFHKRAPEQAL

In the case of `COc1ccccc1N1CCC2(CCN(CCCSc3nnc(-c4ccccc4)n3C)CC2)CC1`, the inhibition at […], 10 µM (at D2 dopamine receptor [1]; in [4]) was less than 50% in each case. In addition, the inhibition in [2] and in series [3] was less than 50% throughout. The Ki in series [5] was 295 nM.
On to `COc1ccccc1N1CCN(CCCSc2nnc(-c3ccccc3)n2C)CC1`, for which the inhibition constant (Ki) was determined as 159 nM in series [6]; 128 nM in series [7]; 221 nM in series [10]; 241 nM in series [11]; 577 nM at D2 dopamine receptor [12]. The inhibition in series [8] and in series [9] was less than 50% each time.

The values are drawn from ChEMBL document CHEMBL4396871, “Leveraging a Low-Affinity Diazaspiro Orthosteric Fragment to Reduce Dopamine D3 Receptor (D3R) Ligand Promiscuity across Highly Conserved Aminergic G-Protein-Coupled Receptors (GPCRs)” (J Med Chem, 2019).
